Laboratory results taken from ChEMBL document CHEMBL4680091, “Discovery of Novel Spiro[3H-indole-3,2'-pyrrolidin]-2(1H)-one Compounds as Chemically Stable and Orally Active Inhibitors of the MDM2-p53 Interaction” (J Med Chem, 2016).
One block for each molecule: values may come before it. Activity calls are given as the source filed them. No cut-off for these calls is given here.

Columns and labels:
[1] = target: Tumour suppressor p53/oncoprotein Mdm2 (Homo sapiens, UniProt Q00987); assay: Inhibition of GST-tagged MDM2 (amino acids 17 to 111 residues)/p53 (unknown origin) interaction incubated for 15 mins by; assay type: protein assay
SJSA-1 [2] = assay: Antiproliferative activity against human SJSA-1 cells expression wild type p53 incubated for 3 days by Alamar Blue dye based assay; assay type: functional, cell-based; conditions: SJSA-1, 72 h
SK-OV-3 = assay: Antiproliferative activity against human SK-OV-3 cells expression p53 mutant incubated for 3 days by Alamar Blue dye based assay; assay type: functional, cell-based; conditions: SK-OV-3, 72 h
Outline: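 p53-mutant SK-OV-3 cells were used in a growth/proliferation assay, with compounds tested up to 25 μM.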

[3] = target: E3 ubiquitin-protein ligase Mdm2 (Mus musculus) (UniProt P23804); assay: In-vivo inhibition of MDM2 in BomTac:NMRI-Foxn1^nu mouse xenografted with human SJSA-1 cells assessed as induction of cleaved CASPASE3 protein accumulation at 100 mg/kg, po administered as single dose and measured after 6 to 24 hrs by immunohistochemical analysis; assay type: functional, organism-based; conditions: time 6-24 hrs
Outline: (§1)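 SJSA-1 tumor-bearing NMRI nude mice received one oral dose of 100 mg/kg. Tumors were harvested at 6 h and 24 h. Sections were stained by immunohistochemistry for CDKN1a, TP53 and cleaved CASPASE3.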

[4] = Clearance in NMRI mouse at 5 mg/kg, iv; assay type: ADME, organism-based; conditions: in vivo
Outline: (§2)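 Non-tumor-bearing female NMRI nude mice were given a single dose by one of two routes. The iv arm received 5 mg/kg as a bolus in 25% HP-B-CD. The po arm received 50 mg/kg in 0.5% Natrosol (pH 7-8, NaOH titrated). Both used 10 ml/kg. Plasma levels were measured by LC/MS/MS, n=3 per dose group. Parameters came from non-compartmental analysis, with AUC0-24h by linear trapezoidal interpolation.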

[5] = Cmax in NMRI mouse at 50 mg/kg, po; assay type: ADME, organism-based; design: route oral, dose 50 mg/kg; conditions: in vivo; outline: as §2
SJSA-1 [6] = assay: Antitumor activity against human SJSA-1 cells xenografted in BomTac:NMRI-Foxn1^nu mouse assessed as induction of tumor regression at 25 mg/kg, po dosed daily for 13 days; assay type: functional, organism-based; conditions: time 13.0 day
Outline: (§3)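 NMRI nude mice bearing established subcutaneous SJSA-1 osteosarcoma tumors received oral treatment, with a vehicle control group. There were 8 animals per group. Median tumor volume and median body weight change (% of initial) were tracked.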

[7] = target: E3 ubiquitin-protein ligase Mdm2 (Mus musculus) (UniProt P23804); assay: In-vivo inhibition of MDM2 in BomTac:NMRI-Foxn1^nu mouse xenografted with human SJSA-1 cells assessed as induction of TP53 protein accumulation at 100 mg/kg, po administered as single dose and measured after 6 to 24 hrs by immunohistochemical analysis; assay type: functional, organism-based; conditions: time 6-24 hrs; outline: as §1
[8] = target: E3 ubiquitin-protein ligase Mdm2 (Mus musculus) (UniProt P23804); assay: In-vivo inhibition of MDM2 in BomTac:NMRI-Foxn1^nu mouse xenografted with human SJSA-1 cells assessed as induction of cleaved caspse-3 protein accumulation at 100 mg/kg, po administered as single dose and measured after 6 to 24 hrs by mesoscale assay; assay type: functional, organism-based; conditions: time 6-24 hrs
Outline: (§4)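 In NMRI nude mice with established subcutaneous SJSA-1 tumors, a single oral 100 mg/kg dose was compared with vehicle. Tumors collected at 6 h and 24 h post-dose were analysed for protein biomarkers by Meso-Scale assay.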

[9] = target: E3 ubiquitin-protein ligase Mdm2 (Mus musculus) (UniProt P23804); assay: In-vivo inhibition of MDM2 in BomTac:NMRI-Foxn1^nu mouse xenografted with human SJSA-1 cells assessed as induction of CDKN1a protein accumulation at 100 mg/kg, po administered as single dose and measured after 6 to 24 hrs by immunohistochemical analysis; assay type: functional, organism-based; conditions: time 6-24 hrs; outline: as §1
SJSA-1 [10] = assay: Antitumor activity against human SJSA-1 cells xenografted in BomTac:NMRI-Foxn1^nu mouse assessed as induction of tumor regression at 100 mg/kg, po administered as single dose and measured up to 13 days; assay type: functional, organism-based; conditions: time day <=13; outline: as §3
[11] = target: E3 ubiquitin-protein ligase Mdm2 (Mus musculus) (UniProt P23804); assay: In-vivo inhibition of MDM2 in BomTac:NMRI-Foxn1^nu mouse xenografted with human SJSA-1 cells assessed as induction of BBC3 mRNA expression at 100 mg/kg, po administered as single dose and measured after 6 to 24 hrs by q-RT-PCR analysis; assay type: functional, organism-based; conditions: time 6-24 hrs, TDE = time-dependent effect
Outline: (§5)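 Established subcutaneous SJSA-1 xenografts in NMRI nude mice were dosed once orally at 100 mg/kg, or with vehicle. Tumors were harvested 6 h and 24 h after dosing. TP53 target-gene mRNA was quantified by q-RT-PCR.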

[12] = target: E3 ubiquitin-protein ligase Mdm2 (Mus musculus) (UniProt P23804); assay: In-vivo inhibition of MDM2 in BomTac:NMRI-Foxn1^nu mouse xenografted with human SJSA-1 cells assessed as induction of TP53 protein accumulation at 100 mg/kg, po administered as single dose and measured after 6 to 24 hrs by mesoscale assay; assay type: functional, organism-based; conditions: time 6-24 hrs; outline: as §4
[13] = target: E3 ubiquitin-protein ligase Mdm2 (Mus musculus) (UniProt P23804); assay: In-vivo inhibition of MDM2 in BomTac:NMRI-Foxn1^nu mouse xenografted with human SJSA-1 cells assessed as induction of CDKN1a mRNA expression at 100 mg/kg, po administered as single dose and measured after 6 to 24 hrs by q-RT-PCR analysis; assay type: functional, organism-based; conditions: time 6-24 hrs, TDE = time-dependent effect; outline: as §5
[14] = target: E3 ubiquitin-protein ligase Mdm2 (Mus musculus) (UniProt P23804); assay: In-vivo inhibition of MDM2 in BomTac:NMRI-Foxn1^nu mouse xenografted with human SJSA-1 cells assessed as induction of MDM2 protein accumulation at 100 mg/kg, po administered as single dose and measured after 6 to 24 hrs by mesoscale assay; assay type: functional, organism-based; conditions: time 6-24 hrs; outline: as §4
[15] = target: E3 ubiquitin-protein ligase Mdm2 (Mus musculus) (UniProt P23804); assay: In-vivo inhibition of MDM2 in BomTac:NMRI-Foxn1^nu mouse xenografted with human SJSA-1 cells assessed as induction of MDM2 mRNA expression at 100 mg/kg, po administered as single dose and measured after 6 to 24 hrs by q-RT-PCR analysis; assay type: functional, organism-based; conditions: time 6-24 hrs, TDE = time-dependent effect; outline: as §5
[16] = AUC (0 to 24 hrs) in NMRI mouse at 50 mg/kg, po; assay type: ADME, organism-based; design: time < 24 hr, route oral, dose 50 mg/kg; conditions: in vivo; outline: as §2
[17] = Volume of distribution at steady state in NMRI mouse at 5 mg/kg, iv; assay type: ADME, organism-based; conditions: in vivo, read-out: Vdss; outline: as §2
[18] = Oral bio availability in NMRI mouse at 50 mg/kg; assay type: ADME, organism-based; conditions: in vivo; outline: as §2

Tumour suppressor p53/oncoprotein Mdm2, sequence (P04637 whole entry, the tested form may be a part): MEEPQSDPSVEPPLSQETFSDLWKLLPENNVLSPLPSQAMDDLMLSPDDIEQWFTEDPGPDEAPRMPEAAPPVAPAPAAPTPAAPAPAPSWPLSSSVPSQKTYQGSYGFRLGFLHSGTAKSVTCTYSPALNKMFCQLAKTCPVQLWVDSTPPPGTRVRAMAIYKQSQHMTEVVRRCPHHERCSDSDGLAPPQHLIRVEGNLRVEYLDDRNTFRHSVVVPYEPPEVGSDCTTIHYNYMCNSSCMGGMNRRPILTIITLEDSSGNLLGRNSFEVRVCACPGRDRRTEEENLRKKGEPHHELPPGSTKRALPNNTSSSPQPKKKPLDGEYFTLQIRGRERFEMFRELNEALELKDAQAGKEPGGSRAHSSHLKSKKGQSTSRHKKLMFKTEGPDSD
Tumour suppressor p53/oncoprotein Mdm2, sequence (Q00987 whole entry, the tested form may be a part): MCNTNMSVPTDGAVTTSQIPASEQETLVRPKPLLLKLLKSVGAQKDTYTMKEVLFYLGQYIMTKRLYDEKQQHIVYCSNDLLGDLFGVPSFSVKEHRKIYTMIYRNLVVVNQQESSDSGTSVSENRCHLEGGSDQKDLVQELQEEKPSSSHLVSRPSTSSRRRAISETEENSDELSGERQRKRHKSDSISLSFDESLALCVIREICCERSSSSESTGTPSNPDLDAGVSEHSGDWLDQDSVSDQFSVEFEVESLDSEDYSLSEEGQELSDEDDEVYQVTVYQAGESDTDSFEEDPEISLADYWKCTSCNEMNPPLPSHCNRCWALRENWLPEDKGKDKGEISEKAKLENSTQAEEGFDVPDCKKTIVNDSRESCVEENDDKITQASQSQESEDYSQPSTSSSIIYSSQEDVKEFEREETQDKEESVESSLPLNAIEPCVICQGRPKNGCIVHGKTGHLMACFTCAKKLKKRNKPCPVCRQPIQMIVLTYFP
E3 ubiquitin-protein ligase Mdm2 (Mus musculus), sequence (P23804 whole entry): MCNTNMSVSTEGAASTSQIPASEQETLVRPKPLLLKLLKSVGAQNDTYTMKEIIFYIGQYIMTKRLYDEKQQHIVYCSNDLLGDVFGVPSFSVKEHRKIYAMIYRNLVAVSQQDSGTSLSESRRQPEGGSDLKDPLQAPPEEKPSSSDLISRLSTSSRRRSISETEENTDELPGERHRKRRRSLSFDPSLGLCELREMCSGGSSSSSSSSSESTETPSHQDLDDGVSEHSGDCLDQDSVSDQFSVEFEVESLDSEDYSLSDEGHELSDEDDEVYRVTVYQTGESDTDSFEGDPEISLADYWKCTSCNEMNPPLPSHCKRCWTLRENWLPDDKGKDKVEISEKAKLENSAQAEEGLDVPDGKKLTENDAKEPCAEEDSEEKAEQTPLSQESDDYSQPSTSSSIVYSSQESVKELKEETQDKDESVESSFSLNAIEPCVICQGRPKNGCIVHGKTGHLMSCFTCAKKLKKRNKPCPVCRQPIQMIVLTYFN

SMILES: O=C(O)c1ccc([C@H]2C[C@H]3[C@@H](N2)[C@H](c2cccc(Cl)c2F)[C@]2(C(=O)Nc4cc(Cl)ccc42)N3CC2CC2)cc1
- inhibition [3]: Active
- clearance [4]: 7.1 mL/min/kg
- Cmax [5]: 21.3 µM
- Activity (SJSA-1 [6]): Active
- inhibition [7]: Active
- IC50 (SJSA-1 [2]): 471 nM
- inhibition [8]: Active
- inhibition [9]: Active
- Activity (SJSA-1 [10]): Active
- inhibition [11]: Tde
- IC50 (SK-OV-3): > 25000 nM
- inhibition [12]: Active
- inhibition [13]: Tde
- inhibition [14]: Active
- inhibition [15]: Tde
- AUC(0-t) at 24 h [16]: 264 µM·h
- Vd [17]: 2.1 L/kg

SMILES: CCOc1cccc(CN2[C@H]3C[C@H](c4ccc(C(=O)O)cc4)N[C@H]3[C@H](c3cccc(Cl)c3F)[C@]23C(=O)Nc2cc(Cl)ccc23)c1
- bioavailability [18]: 13%
- clearance [4]: 23.2 mL/min/kg
- Cmax [5]: 3.4 µM
- IC50 (SJSA-1 [2]): 67 nM
- IC50 (SK-OV-3): > 25000 nM
- AUC(0-t) at 24 h [16]: 8 µM·h
- Vd [17]: 1 L/kg

SMILES: O=C(O)C[C@@H]1N[C@@]2(C(=O)Nc3cc(Cl)ccc32)[C@@H](c2cccc(Cl)c2)[C@@H]1[N+](=O)[O-] (racemic)
- IC50 [1]: 18600 nM

SMILES: CSC[C@@H]1N[C@@]2(C(=O)Nc3cc(Cl)ccc32)[C@@H](c2cccc(Cl)c2)[C@@H]1[N+](=O)[O-] (racemic)
- IC50 [1]: 24600 nM

SMILES: CC(C)CCN1[C@@H](C)[C@@H](N)[C@H](c2cccc(Cl)c2)[C@]12C(=O)Nc1cc(Cl)ccc12 (racemic)
- IC50 [1]: 1080 nM

SMILES: NC(=O)c1ccc([C@H]2C[C@H]3[C@@H](N2)[C@H](c2cccc(Cl)c2F)[C@]2(C(=O)Nc4cc(Cl)ccc42)N3CC2CC2)cc1
- bioavailability [18]: 58%
- clearance [4]: 7.4 mL/min/kg
- Cmax [5]: 6.9 µM
- IC50 (SJSA-1 [2]): 1450 nM
- IC50 (SK-OV-3): > 25000 nM
- AUC(0-t) at 24 h [16]: 100 µM·h
- Vd [17]: 2 L/kg

SMILES: NC(=O)CC[C@@H]1N[C@@]2(C(=O)Nc3cc(Cl)ccc32)[C@@H](c2cccc(Cl)c2)[C@@H]1[N+](=O)[O-] (racemic)
- IC50 [1]: 13500 nM

SMILES: O=C1Nc2cc(Cl)ccc2[C@]12NC[C@@H]([N+](=O)[O-])[C@@H]2c1cccc(Cl)c1 (racemic)
- IC50 [1]: 36500 nM

SMILES: CC(C)(C)CN1C[C@@H](N)[C@H](c2cccc(Cl)c2)[C@]12C(=O)Nc1cc(Cl)ccc12
- IC50 [1]: 819 nM

Further lines, results first:

- IC50 [1]: 212 nM
SMILES: CC(=O)N1CC[C@H]2[C@@H]1[C@H](c1cccc(Cl)c1F)[C@]1(C(=O)Nc3cc(Cl)ccc31)N2CC1CC1 (racemic)

- IC50 (SJSA-1 [2]): 2880 nM
- IC50 (SK-OV-3): > 25000 nM
- IC50 [1]: 62 nM
SMILES: C[C@H]1[C@@H](NCC(=O)O)[C@H](c2cccc(Cl)c2F)[C@]2(C(=O)Nc3cc(Cl)ccc32)N1CC1CC1

- IC50 [1]: 107 nM
SMILES: C[C@H]1[C@@H](NCc2ccc(C(=O)O)cc2)[C@H](c2cccc(Cl)c2F)[C@]2(C(=O)Nc3cc(Cl)ccc32)N1CC1CC1

- IC50 [1]: 57 nM
SMILES: CCOc1cccc(CN2[C@@H](C)[C@@H](N)[C@H](c3cccc(Cl)c3F)[C@]23C(=O)Nc2cc(Cl)ccc23)c1 (racemic)

- IC50 [1]: 80 nM
SMILES: O=C(O)CN1CC[C@H]2[C@@H]1[C@H](c1cccc(Cl)c1)[C@]1(C(=O)Nc3cc(Cl)ccc31)N2CC1CC1 (racemic)

- IC50 [1]: 229 nM
SMILES: CC(=O)N[C@@H]1[C@H](C)N(CC2CC2)[C@@]2(C(=O)Nc3cc(Cl)ccc32)[C@H]1c1cccc(Cl)c1F

- IC50 (SJSA-1 [2]): 2980 nM
- IC50 (SK-OV-3): > 25000 nM
- IC50 [1]: 157 nM
SMILES: C[C@H]1[C@@H](N)[C@H](c2cccc(Cl)c2F)[C@]2(C(=O)Nc3cc(Cl)ccc32)N1CC1CC1

- IC50 [1]: 563 nM
SMILES: C[C@H]1[C@@H](N)[C@H](c2cccc(Cl)c2)[C@]2(C(=O)Nc3cc(Cl)ccc32)N1CC1CC1
